Experimental findings from ChEMBL document CHEMBL1177781, “Synthesis and SAR of potent inhibitors of the Hepatitis C virus NS3/4A protease: exploration of P2 quinazoline substituents” (Bioorg Med Chem Lett, 2010) are described below.

Series [1] is described as follows: Inhibition of HCV 1a NS3/4A protease. More on the design: species or system Hepatitis C virus subtype 1a. Summed up:
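Enzyme inhibition was determined as Ki against recombinant full-length NS3 enzyme, following a literature procedure, in an external laboratory.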

For a further series, the system named is Liver microsomes. In words: Intrinsic clearance in human liver microsomes. It is filed as ADME, Microsome. The method, boiled down: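 Metabolic stability in human liver microsomes was expressed as intrinsic clearance (Cl_int, µL/min/mg).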
Background: Liver microsomes are a subcellular fraction often used to study metabolism.

Series [2] can be described thus: Apparent permeability across human Caco-2 cells. It is filed as ADME, cell-based. Background: Caco-2 cells form a polarised layer with tight junctions and transporters.
The subject of a further series is Hepatitis C virus. In words: Antiviral activity against HCV1b infected in human Huh7 cells assessed as inhibition viral subgenomic replication. Type of series: functional, organism-based, Hepacivirus hominis. The note with it: genotype 1b, Huh-7. The method, boiled down: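 Cell-based EC50 was measured in Huh7 cells carrying the subgenomic bicistronic HCV replicon clone ET, with a luciferase read-out.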

Series [3] is described as follows: Tmax in Sprague-Dawley rat at 10 mg/kg, po. The note with it: in vivo. It is filed as ADME, organism-based. Details: dose 10 mg/kg, route oral. The method, boiled down:
(§1)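 Male Sprague–Dawley rats (n = 2 per route) received a single intravenous dose (2 mg base-equiv/kg) or an oral dose. Mean plasma levels were followed to derive Cl, Vdss, AUC, Cmax, Tmax, T1/2 and F. Liver-to-plasma ratio was determined at 6 h.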

Series [4] is described as follows: Half life in Sprague-Dawley rat at 10 mg/kg, po. Particulars: in vivo. Details: dose 10 mg/kg, route oral. Type of series: ADME, organism-based. The method, boiled down:
as §1

Series [5] is described as follows: (§2) Clearance in Sprague-Dawley rat at 2 mg/kg, iv. More on the design: dose 2 mg/kg, route intravenous. Type of series: ADME, organism-based. The note with it: Sprague-Dawley, in vivo. The method, boiled down: as §1
Series [6] is described as follows: AUC in Sprague-Dawley rat at 10 mg/kg, po. Type of series: ADME, organism-based. More on the design: dose 10 mg/kg, route oral. The note with it: plasma. Summed up: as §1
Series [7] in a line: Oral bioavailability in Sprague-Dawley rat at 10 mg/kg. The note with it: in vivo. It is filed as ADME, organism-based. The method, boiled down: as §1
A short description of series [8]: Cmax in Sprague-Dawley rat at 10 mg/kg, po. Type of series: ADME, organism-based. Details: dose 10 mg/kg, route oral. The note with it: in vivo. The method, boiled down:
as §1

Series [9] relates to Rattus norvegicus. Described as §2. It is filed as ADME, organism-based. More on the design: dose 2 mg/kg, route intravenous. Particulars: in vivo. Summed up: as §1
The nature of series [10]: Ratio of drug level in liver to plasma in Sprague-Dawley rat at 10 mg/kg, po after 6 hrs. It is filed as ADME, organism-based. More on the design: dose 10 mg/kg, route oral. The method, boiled down:
as §1

For series [11], the system named is Rattus norvegicus. In words: AUC in Sprague-Dawley rat at 2 mg/kg, iv. More on the design: dose 2 mg/kg, route intravenous. The note with it: in vivo. It is filed as ADME, organism-based, Plasma. The method, boiled down: as §1
Series [12] is described as follows: Ratio of drug level in liver to plasma in Sprague-Dawley rat at 2 mg/kg, iv after 6 hrs. More on the design: dose 2 mg/kg, route intravenous. It is filed as ADME, organism-based. Summed up:
as §1

Each structure is given as a SMILES string. A value given as a limit tells only on which side of the number the result lay.

For `CN1CCCC/C=C\[C@@H]2C[C@@]2(C(=O)NS(=O)(=O)C2CC2)NC(=O)[C@@H]2C[C@@H](Oc3nc(-c4ccccc4)nc4ccccc34)C[C@H]2C1=O`, in series [1], the affinity corresponds to a Ki of 0.4 nM. The compound also displayed a CL with Liver microsomes of 58 µL/min. The Papp (commonly the rate of passage across a membrane or cell layer, normalised by area and donor concentration) in series [2] amounted to 21 ×10⁻⁶ cm/s. Further, the EC50 (commonly the concentration that produces a half-maximal response) in the series on Hepatitis C virus is 52 nM.
As for `CN1CCCC/C=C\[C@@H]2C[C@@]2(C(=O)NS(=O)(=O)C2CC2)NC(=O)[C@@H]2C[C@@H](Oc3nc(N4CCOCC4)nc4ccccc34)C[C@H]2C1=O`, in series [1], the Ki – broadly, the equilibrium dissociation constant of an inhibitor or competing ligand from its target – came out at 6.2 nM. In the series on Hepatitis C virus, the EC50 was found to be 390 nM.
For `CN1CCN(c2nc(O[C@@H]3C[C@H]4C(=O)N[C@]5(C(=O)NS(=O)(=O)C6CC6)C[C@H]5/C=C\CCCCN(C)C(=O)[C@@H]4C3)c3ccccc3n2)CC1` the same measures were 1.2 nM and 830 nM.
For `CC(C)c1csc(-c2nc(O[C@@H]3C[C@H]4C(=O)N[C@]5(C(=O)NS(=O)(=O)C6CC6)C[C@H]5/C=C\CCCCN(C)C(=O)[C@@H]4C3)c3ccccc3n2)n1` the same measures were 0.8 nM and 120 nM.
Consider `COc1ccc2c(O[C@@H]3C[C@H]4C(=O)N[C@]5(C(=O)NS(=O)(=O)C6CC6)C[C@H]5/C=C\CCCCN(C)C(=O)[C@@H]4C3)nc(-c3ccccc3)nc2c1`, for which, in series [1], the Ki turned out to be 0.4 nM. In addition, in the series with Liver microsomes, the CL worked out at 88 µL/min. Further, in series [2], the Papp came to 13 ×10⁻⁶ cm/s. The EC50 in the series with Hepatitis C virus came out at 14 nM.
`COc1ccc2c(O[C@@H]3C[C@H]4C(=O)N[C@]5(C(=O)NS(=O)(=O)C6CC6)C[C@H]5/C=C\CCCCN(C)C(=O)[C@@H]4C3)nc(-c3nc(C(C)C)cs3)nc2c1` showed a Ki in series [1] of 1.2 nM. Besides, the CL with Liver microsomes turned out to be 76 µL/min. In addition, the EC50 in the series with Hepatitis C virus stood at 58 nM.
Consider `COc1ccc2c(O[C@@H]3C[C@H]4C(=O)N[C@]5(C(=O)NS(=O)(=O)C6CC6)C[C@H]5/C=C\CCCCN(C)C(=O)[C@@H]4C3)nc(-c3ccc(F)cc3)nc2c1`, for which the inhibition constant (Ki) in series [1] was found to be 0.2 nM. In the series with Liver microsomes, the CL was determined as 32 µL/min. Moreover, the Papp in [2] came out at 20 ×10⁻⁶ cm/s. Further, the EC50 in the series with Hepatitis C virus stood at 11 nM.
With `COc1ccc2c(O[C@@H]3C[C@H]4C(=O)N[C@]5(C(=O)NS(=O)(=O)C6CC6)C[C@H]5/C=C\CCCCN(C)C(=O)[C@@H]4C3)nc(-c3ccccc3)nc2c1C`, the Tmax (usually the time at which the peak concentration occurs) in series [3] was 2 h. The affinity in series [1], expressed as Ki, was 0.1 nM. In addition, the CL in the series with Liver microsomes is below 6 µL/min. Moreover, the half-life – broadly, the time in which the quantity being followed falls by half – in series [4] is 3.8 h. Moreover, the clearance (in general, a measure of how efficiently the substance is removed, as volume per time) in series [5] was 16.7 mL/min/kg. For the same compound, the Papp in series [2] stood at 13 ×10⁻⁶ cm/s. Also, the EC50 with Hepatitis C virus is 5 nM. Further, the AUC (usually the area under the concentration-time curve, a measure of exposure) in series [6] worked out at 3.3 µM·h. The bioavailability – broadly, dose-corrected exposure relative to a reference, in per cent – in [7] worked out at 40%. Also, the maximum concentration (Cmax) (in general, the highest concentration seen after dosing) in [8] amounted to 660 nM.
In series [1], `COc1ccc(-c2nc(O[C@@H]3C[C@H]4C(=O)N[C@]5(C(=O)NS(=O)(=O)C6CC6)C[C@H]5/C=C\CCCCN(C)C(=O)[C@@H]4C3)c3ccc(OC)c(C)c3n2)cc1` displayed a Ki of 0.6 nM. Also, in the series with Liver microsomes, the CL was 11 µL/min. Further, the Papp in series [2] was found to be 9 ×10⁻⁶ cm/s. Also, in the series on Hepatitis C virus, the EC50 was found to be 8 nM.
The compound `COc1ccc2c(O[C@@H]3C[C@H]4C(=O)N[C@]5(C(=O)NS(=O)(=O)C6CC6)C[C@H]5/C=C\CCCCN(C)C(=O)[C@@H]4C3)ncnc2c1C` returned an inhibition constant (Ki) in series [1] above 1000 nM. Also, the half-maximal effective concentration (EC50) in the series with Hepatitis C virus was above 1000 nM.
For `COc1ccc2c(O[C@@H]3C[C@H]4C(=O)N[C@]5(C(=O)NS(=O)(=O)C6CC6)C[C@H]5/C=C\CCCCN(C)C(=O)N4C3)nc(-c3ccccc3)nc2c1C`, the Tmax in [3] amounted to 5 h. The compound further showed a Ki in series [1] of 0.2 nM. Also, the CL with Liver microsomes came to 17 µL/min; in the series on Rattus norvegicus [9], 11.5 mL/min/kg. Besides, the apparent permeability coefficient (Papp) in [2] was found to be 26 ×10⁻⁶ cm/s. Also, the EC50 in the series with Hepatitis C virus worked out at 11 nM. Besides, the Kp (commonly tissue or fluid exposure divided by exposure in the circulation) at 6 h in series [10] turned out to be 32; in series [12], 38. Further, the AUC was found to be 15 µM·h in series [6] and 8.4 µM·h with Rattus norvegicus [11]. In series [7], the bioavailability was found to be 73%. Further, in series [8], the Cmax is 3400 nM.
`COc1ccc2c(O[C@@H]3C[C@H]4C(=O)N[C@]5(C(=O)NS(=O)(=O)C6CC6)C[C@H]5/C=C\CCCCN(C)C(=O)N4C3)nc(-c3ccc(F)cc3)nc2c1C`: the Tmax in [3] was 5 h. In series [1], this compound displayed a Ki of 0.3 nM. This compound also yielded a CL in the series on Liver microsomes below 6 µL/min. In [5], this compound showed a clearance of 9.33 mL/min/kg. The Papp in series [2] came to 32 ×10⁻⁶ cm/s. The EC50 in the series on Hepatitis C virus turned out to be 16 nM. The partition ratio (Kp) at 6 h in series [10] is 42. For the same compound, the AUC in series [6] stood at 11 µM·h. In series [8], this compound came in with a Cmax of 2600 nM.
For the compound `COc1ccc(-c2nc(O[C@@H]3C[C@H]4C(=O)N[C@]5(C(=O)NS(=O)(=O)C6CC6)C[C@H]5/C=C\CCCCN(C)C(=O)N4C3)c3ccc(OC)c(C)c3n2)cc1`, affinity in series [1] was put at a Ki of 0.6 nM. Further, the CL with Liver microsomes came to 8 µL/min. The Papp in series [2] stood at 33 ×10⁻⁶ cm/s. In addition, the EC50 in the series on Hepatitis C virus worked out at 3 nM.
In turn, `COc1ccc2c(O[C@@H]3C[C@H]4C(=O)N[C@]5(C(=O)NS(=O)(=O)C6CC6)C[C@H]5/C=C\CCCCN(C)C(=O)N4C3)nc(-c3cccc(C)n3)nc2c1C` gave a Ki in series [1] of 0.9 nM. The EC50 in the series on Hepatitis C virus is 130 nM.
For `COc1ccc2c(O[C@@H]3C[C@H]4C(=O)N[C@]5(C(=O)NS(=O)(=O)C6CC6)C[C@H]5/C=C\CCCCN(C)C(=O)N4C3)nc(-c3cccnc3)nc2c1C` the same measures were 2.8 nM and 13 nM.
In [1], `COc1ccc2c(O[C@@H]3C[C@H]4C(=O)N[C@]5(C(=O)NS(=O)(=O)C6CC6)C[C@H]5/C=C\CCCCN(C)C(=O)N4C3)nc(-c3ccncc3)nc2c1C` returned a Ki of 0.2 nM. Besides, the CL with Liver microsomes came to 14 µL/min. In addition, the Papp in series [2] worked out at 0.4 ×10⁻⁶ cm/s. Besides, in the series on Hepatitis C virus, the EC50 is 7 nM.
In turn, `COc1ccc2c(O[C@@H]3C[C@H]4C(=O)N[C@]5(C(=O)NS(=O)(=O)C6CC6)C[C@H]5/C=C\CCCCCNC(=O)N4C3)nc(-c3ccccc3)nc2c1C` came in with a Ki in series [1] of 0.3 nM. Also, the CL in the series with Liver microsomes was determined as 26 µL/min. In addition, the Papp in series [2] came out at 38 ×10⁻⁶ cm/s. In addition, the EC50 with Hepatitis C virus came to 23 nM.
For `COc1ccc2c(O[C@@H]3C[C@H]4C(=O)N[C@]5(C(=O)NS(=O)(=O)C6CC6)C[C@H]5/C=C\CCCCCNC(=O)N4C3)nc(-c3ccc(F)cc3)nc2c1C`, the Tmax in series [3] was found to be 2 h. For the same compound, the affinity in series [1], expressed as Ki, was 0.2 nM. In the series on Liver microsomes, this compound yielded a CL of 20 µL/min. The compound also showed a clearance in series [5] of 26.7 mL/min/kg. The Papp in [2] was found to be 32 ×10⁻⁶ cm/s. Moreover, the half-maximal effective concentration (EC50) in the series with Hepatitis C virus worked out at 16 nM. Further, the results for the Kp at 6 h in [10] and in series [12] were 100 and 2.5, respectively. Further, in series [6], the AUC is 1.7 µM·h. Besides, the bioavailability in series [7] was determined as 38%. In series [8], the concentration peaked (Cmax) at 390 nM.
